Data published in ChEMBL document CHEMBL2010670, “Discovery of a clinical stage multi-kinase inhibitor sodium (E)-2-{2-methoxy-5-[(2',4',6'-trimethoxystyrylsulfonyl)methyl]phenylamino}acetate (ON 01910.Na): synthesis, structure-activity relationship, and biological activity” (J Med Chem, 2011).
Active and inactive are the calls of the source. The calls are words filed in the database; no cut-off is given here.

Columns and labels:
MOLT-4 = assay: Cytotoxicity against human MOLT4 cells after 96 hrs by trypan blue exclusion assay; type: functional, cell-based; conditions: MOLT-4, 96 h
Method in brief: (§1)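 Cells grown in DMEM or RPMI with 10% FBS and penicillin-streptomycin, seeded at 1.0 × 10⁵ cells/mL/well in 6-well dishes. Compound added at a range of concentrations 24 h after seeding. Viable cells counted by trypan blue exclusion from duplicate wells after 96 h of exposure; dose-response end point.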

LP-1 = assay: Cytotoxicity against human LP-1 cells after 96 hrs by trypan blue exclusion assay; type: functional, cell-based; conditions: LP-1, 96 h; method in brief: as §1
BT-474 = assay: Cytotoxicity against human BT474 cells after 96 hrs by trypan blue exclusion assay; type: functional, cell-based; conditions: BT-474, 96 h; method in brief: as §1
SK-BR-3 = assay: Cytotoxicity against human SKBR3 cells after 96 hrs by trypan blue exclusion assay; type: functional, cell-based; conditions: SK-BR-3, 96 h
Method in brief: (§2)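 Cells grown in DMEM or RPMI with 10% FBS and 1 unit/mL penicillin-streptomycin, seeded at 1.0 × 10⁵ cells/mL/well in 6-well dishes; compound added 24 h later at various concentrations. After 96 h of treatment, viable cells counted by trypan blue exclusion in duplicate wells; dose-response end point.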

MCF7 = assay: Cytotoxicity against human MCF7 cells after 96 hrs by trypan blue exclusion assay; type: functional, cell-based; conditions: MCF7, 96 h; method in brief: as §1
Daudi = assay: Cytotoxicity against human Daudi cells after 96 hrs by trypan blue exclusion assay; type: functional, cell-based; method in brief: as §1
2008 = assay: Cytotoxicity against human 2008 cells assessed as cell viability after 96 hrs by trypan blue exclusion; type: functional, cell-based; conditions: Homo sapiens, 2008, 96 h; method in brief: as §1
BT-20 = assay: Cytotoxicity against human BT20 cells after 96 hrs by trypan blue exclusion assay; type: functional, cell-based; conditions: BT-20, 96 h; method in brief: as §1
[1] = Cytotoxicity against human COLO320 cells after 96 hrs by trypan blue exclusion assay; type: functional, cell-based; conditions: COLO 320, 96 h; method in brief: as §1
DLD-1 = assay: Cytotoxicity against human DLD1 cells after 96 hrs by trypan blue exclusion assay; type: functional, cell-based; conditions: DLD-1, 96 h; method in brief: as §1
OPM-2 = assay: Cytotoxicity against human OPM2 cells after 96 hrs by trypan blue exclusion assay; type: functional, cell-based; conditions: OPM-2, 96 h; method in brief: as §1
NCI-H1975 = assay: Cytotoxicity against human NCI-H1975 cells after 96 hrs by trypan blue exclusion assay; type: functional, cell-based; conditions: NCI-H1975, 96 h; method in brief: as §1
PC-3 = assay: Cytotoxicity against human PC3 cells after 96 hrs by trypan blue exclusion assay; type: functional, cell-based; conditions: PC-3, 96 h; method in brief: as §1
A549 [2] = assay: Cytotoxicity against human A549 cells after 96 hrs by trypan blue exclusion assay; type: functional, cell-based; conditions: A549, 96 h; method in brief: as §1
MIA PaCa-2 = assay: Cytotoxicity against human MIAPaCa2 cells after 96 hrs by trypan blue exclusion assay; type: functional, cell-based; conditions: MIA PaCa-2, 96 h; method in brief: as §1
[3] = Cytotoxicity against human GRANTA-519 cells after 96 hrs by trypan blue exclusion assay; type: functional, cell-based; conditions: Granta-519, 96 h; method in brief: as §1
[4] = Cytotoxicity against multidrug-resistant human MES-SA/Dx5 cells assessed as cell viability after 96 hrs by trypan blue exclusion; type: functional, cell-based; conditions: MES-SA/Dx5, 96 h; method in brief: as §2
OVCAR-3 = assay: Cytotoxicity against human OVCAR3 cells after 96 hrs by trypan blue exclusion assay; type: functional, cell-based; conditions: OVCAR-3, 96 h; method in brief: as §1
CCRF-CEM = assay: Cytotoxicity against human CEM cells assessed as cell viability after 96 hrs by trypan blue exclusion; type: functional, cell-based; method in brief: as §1
[5] = Cytotoxicity against human […] cells after 96 hrs by trypan blue exclusion assay; type: functional, cell-based; method in brief: as §2
[6] = Cytotoxicity against human NAMALWA cells after 96 hrs by trypan blue exclusion assay; type: functional, cell-based; conditions: NAMALVA; method in brief: as §1
K562 = assay: Cytotoxicity against human K562 cells after 96 hrs by trypan blue exclusion assay; type: functional, cell-based; conditions: Homo sapiens, K562, 96 h; method in brief: as §1
CEM/C2 = assay: Cytotoxicity against multidrug-resistant human CEM/C2 cells assessed as cell viability after 96 hrs by trypan blue exclusion; type: functional, cell-based; conditions: CEM/C2, 96 h; method in brief: as §2
[7] = Cytotoxicity against multidrug-resistant human 2008/17/4 cells assessed as cell viability after 96 hrs by trypan blue exclusion; type: functional, cell-based; method in brief: as §2
Raji = assay: Cytotoxicity against human Raji cells after 96 hrs by trypan blue exclusion assay; type: functional, cell-based; method in brief: as §2
HCT-116 = assay: Cytotoxicity against human HCT116 cells after 96 hrs by trypan blue exclusion assay; type: functional, cell-based; conditions: HCT-116, 96 h; method in brief: as §1
AGS = assay: Cytotoxicity against human AGS cells after 96 hrs by trypan blue exclusion assay; type: functional, cell-based; method in brief: as §1
[8] = Cytotoxicity against human RF48 cells after 96 hrs by trypan blue exclusion assay; type: functional, cell-based; conditions: RF48, 96 h; method in brief: as §2
NCI-H417 = assay: Cytotoxicity against human NCI-N417 cells after 96 hrs by trypan blue exclusion assay; type: functional, cell-based; conditions: NCI-H417, 96 h; method in brief: as §1
T47D = assay: Cytotoxicity against human T47D cells after 96 hrs by trypan blue exclusion assay; type: functional, cell-based; method in brief: as §2
HCT-15 = assay: Cytotoxicity against human HCT15 cells after 96 hrs by trypan blue exclusion assay; type: functional, cell-based; conditions: HCT-15, 96 h; method in brief: as §1
COLO 205 = assay: Cytotoxicity against human COLO205 cells after 96 hrs by trypan blue exclusion assay; type: functional, cell-based; conditions: COLO 205, 96 h; method in brief: as §1
NCI-H187 = assay: Cytotoxicity against human NCI-H187 cells after 96 hrs by trypan blue exclusion assay; type: functional, cell-based; conditions: NCI-H187, 96 h; method in brief: as §1
SW480 = assay: Cytotoxicity against human SW480 cells after 96 hrs by trypan blue exclusion assay; type: functional, cell-based; conditions: SW480, 96 h; method in brief: as §2
NCI-H157 = assay: Cytotoxicity against human NCI-H157 cells after 96 hrs by trypan blue exclusion assay; type: functional, cell-based; conditions: NCI-H157, 96 h; method in brief: as §1
U-266 = assay: Cytotoxicity against human U266 cells after 96 hrs by trypan blue exclusion assay; type: functional, cell-based; conditions: U-266, 96 h; method in brief: as §2
[9] = Cytotoxicity against human RF1 cells after 96 hrs by trypan blue exclusion assay; type: functional, cell-based; conditions: RF1, 96 h; method in brief: as §2
[10] = Cytotoxicity against human Z138C cells after 96 hrs by trypan blue exclusion assay; type: functional, cell-based; method in brief: as §2
[11] = Cytotoxicity against human MES-SA cells assessed as cell viability after 96 hrs by trypan blue exclusion; type: functional, cell-based; method in brief: as §1
DU-145 [12] = assay: Cytotoxicity against human DU145 cells after 96 hrs by trypan blue exclusion assay; type: functional, cell-based; conditions: Homo sapiens, DU-145, 96 h; method in brief: as §1
[13] = Cytotoxicity against human U87 cells after 96 hrs by trypan blue exclusion assay; type: functional, cell-based, U-87MG ATCC; conditions: U-87 MG; method in brief: as §2
DU-145 [14] = assay: Induction of apoptosis in human DU145 cells assessed as PARP1 cleavage at 0.25 to 5 uM after 48 hrs by Western blot analysis; type: functional, cell-based
Method in brief: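 DU145 or HFL-1 cells plated at 3.0 × 10⁶ per […], treated 24 h later with DMSO or compound for 48 h. Frozen pellets lysed in 1% NP40/PBS with protease inhibitors. Equal protein run on 10% SDS-PAGE, transferred to nitrocellulose, probed with anti-PARP antibody, ECL detection.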

A549 [15] = assay: Induction of apoptosis in human A549 cells assessed as caspase 3/7 activity at 0.25 uM after 24 hrs by luminescence assay; type: functional, cell-based
Method in brief: (§3)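 A549 cells seeded at 3,600 cells/well in DMEM + 10% FBS, adhered overnight at 37 °C, then exposed to varying compound concentrations or DMSO for 24 h. Viability read first as fluorescence 3 h after CellTiter-Blue addition. Caspase-Glo 3/7 was then added to the same wells, developed 2 h at room temperature, and luminescence read; n=3.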

A549 [16] = assay: Induction of apoptosis in human A549 cells assessed as cell viability at 0.25 uM after 24 hrs by fluorescence assay; type: functional, cell-based; method in brief: as §3
DU-145 [17] = assay: Cell cycle arrest in human DU145 cells assessed as accumulation of cells in G2/M phase after 24 hrs by propidium iodide staining-based flow cytometric analysis; type: functional
Method in brief: (§4)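 DMEM with 10% FBS; 1.0 × 10⁶ cells/dish, treated 24 h after plating and harvested 24 h after treatment. Trypsinized cells were pooled with floating cells, PBS-washed and fixed in ice-cold 70% ethanol for ≥24 h. Cells were stained with propidium iodide plus RNase A for 30 min at 37 °C. DNA content was read by flow cytometry with cell-cycle modelling.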

DU-145 [18] = assay: Cell cycle arrest in human DU145 cells assessed as accumulation of cells containing subG1 content of DNA at 0.1 to 1 uM after 24 hrs by propidium iodide staining-based flow cytometric analysis; type: functional; method in brief: as §4

SMILES: COc1cc(OC)c(/C=C/S(=O)(=O)Cc2ccc(OC)c(N)c2)c(OC)c1
- IC50 (MOLT-4): 4 nM
- IC50 (LP-1): 3 nM
- IC50 (BT-474): 2 nM
- IC50 (SK-BR-3): 3 nM
- IC50 (MCF7): 1 nM
- IC50 (Daudi): 3 nM
- IC50 2008: 3 nM
- IC50 (BT-20): 30 nM
- IC50 [1]: 3 nM
- IC50 (DLD-1): 5 nM
- IC50 (OPM-2): 3 nM
- IC50 (NCI-H1975): 3 nM
- IC50 (PC-3): 6 nM
- IC50 (A549 [2]): 3 nM
- IC50 (MIA PaCa-2): 3 nM
- IC50 [3]: 3 nM
- IC50 [4]: 4 nM
- IC50 (OVCAR-3): 3 nM
- IC50 (CCRF-CEM): 10 nM
- IC50 [5]: 3 nM
- IC50 [6]: 5 nM
- IC50 (K562): 2.5 nM
- IC50 (CEM/C2): 10 nM
- IC50 [7]: 3 nM
- IC50 (Raji): 2 nM
- IC50 (HCT-116): 3 nM
- IC50 (AGS): 3 nM
- IC50 [8]: 1 nM
- IC50 (NCI-H417): 3 nM
- IC50 (T47D): 3 nM
- IC50 (HCT-15): 3 nM
- IC50 (COLO 205): 5 nM
- IC50 (NCI-H187): 4 nM
- IC50 (SW480): 5 nM
- IC50 (NCI-H157): 4 nM
- IC50 (U-266): 3 nM
- IC50 [9]: 2 nM
- IC50 [10]: 3 nM
- IC50 [11]: 4 nM
- IC50 (DU-145 [12]): 4 nM
- IC50 [13]: 3 nM

SMILES: COc1cc(OC)c(/C=C/S(=O)(=O)Cc2ccc(OC)c(NCC(=O)O)c2)c(OC)c1
- Activity (DU-145 [14]): Active
- Activity (A549 [15]): Active
- Activity (A549 [16]): Active
- Activity (DU-145 [17]): Dose-dependent effect
- Activity (DU-145 [18]): Active
